“And” between values parts separate entries of the source, which are not always exact repeats. Equal values may be shown once. “Also recorded” adds a separate entry of the source. Read-outs that look alike come from different tables or passages of the source. Marks after values point to notes of the source that are not given here. Each block holds one compound with its values, some of them ahead of it.
Legend:
[1] = dogs; cited from earlier work
[2] = dose range of 0.5–300 mg, fasting state; cited from earlier work
[3] = ref data on file; cited from earlier work
[4] = assay type: in vivo, human; conditions: for AUCinf(dn), adjusted least squares geometric mean: N = 8, mixed-effects model; for t1/2 / half-life: arithmetic mean ± SD
How it was run: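 In period 1, after an overnight fast of at least 8 h, subjects received 15 mg oral unlabeled drug. A 100 μg 14C i.v. microdose (~400 nCi) was infused over ~5 min, ending 1 h post oral dose. Plasma 14C drug was measured by HPLC-AMS and unlabeled drug by HPLC-MS/MS (LLOQ 0.5 ng/mL). Noncompartmental AUClast used linear-log trapezoids and AUCinf = AUClast + Clast*/kel, normalized to the actual dose. F = ratio of adjusted geometric means, from a mixed-effects model on ln AUCinf with 90% CI.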

[5] = rats; cited from earlier work
[6] = cited from earlier work
[7] = assay type: in vivo, human; conditions: for 14C_Total(dn) (14C_Total in dpm/radioactivity dose in dpm), geometric mean: N = 6; for 14C-Total urinary excretion: mean (%CV)
How it was run: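 Period 1 was the i.v. 14C microdose. In period 2, after at least 11 days washout and a fast of at least 8 h, subjects took 15 mg oral unlabeled drug (three 5-mg tablets), then a 100 μg oral 14C solution (~400 nCi) with ~240 mL water. Urine 0–96 h was assayed for 14C by AMS, summed as concentration × volume, then normalized to the administered dpm. That dose came from LSC of the solution and syringe weight. Fa = oral/i.v. geometric mean ratio, plus a mixed-effects model using all data.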

[8] = Safety and tolerability assessments in the microtracer study; assay type: in vivo, human; conditions: for Adverse events: N = 8
How it was run: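 Eight healthy adult men, fasted at least 8 h overnight, received the test compound orally plus an i.v. 14C microtracer (period 1), then oral unlabeled drug plus oral 14C microtracer (period 2). Monitoring covered adverse events, vital signs, ECGs and laboratory tests from screening through the study. A telephone follow-up for adverse events was made 14 ± 3 days after the last dose.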

[9] = system: Caco‐2 cells; conditions: cited from earlier work
[10] = 15 mg oral unlabeled, dose-normalized to 1 mg, geometric mean (geometric %CV)
[11] = 100 μg i.v. 14C, geometric mean (geometric %CV)

AUCinf(dn), adjusted least squares geometric mean ([4]; 15 mg oral unlabeled (Test)): 93.16 ng·h/mL/mg
Time quantifiable in plasma postdose ([4]; 15 mg oral unlabeled, HPLC-MS/MS, LLOQ 0.5 ng/mL): 72 h
t1/2 ([4]; 15 mg oral unlabeled, listed as Unlabeled ertugliflozin): 14.04 ± 2.17 h
AUCinf(dn) [4, 10]: 93.16 (13) ng·h/mL/mg
Cmax(dn) [4, 10]: 17.09 (14) ng/mL/mg
CL/F ([4]; 15 mg oral unlabeled, geometric mean (geometric %CV)): 178.7 mL/min
Permeability classification ([4]; based on F and Fa ∼100%): highly permeable
Vd ([4]; human, plasma, iv, 100 ug): 85.5 L
clearance ([4]; human, plasma, iv, 100 ug): 187 mL/min
half-life ([4]; human, plasma, iv, 100 ug, t1/2, 100 μg i.v. 14C): 8.1 h
AUC(0-inf) ([4]; human, plasma, po, 15 mg): 1400 ng·h/mL
AUC(0-t) ([4]; human, plasma, po, 15 mg): 1380 ng·h/mL
Cmax ([4]; human, plasma, po, 15 mg): 256 ng/mL
Vd/F ([4]; human, plasma, po, 15 mg): 215 L
half-life ([4]; human, plasma, po, 15 mg, t1/2, 15 mg oral unlabeled): 14 h
Absolute oral bioavailability F: Ratio (Test/Reference) of adjusted means ([4]; oral 15 mg vs i.v. 14C 100 μg, fasted, N = 8): 105% and 104.73%
Fraction absorbed Fa: geometric mean ratio (90% CI), mixed-effects model ([7]; all available data (N = 8 oral; N = 6 i.v.)): 110%
14C_Total(dn) (14C_Total in dpm/radioactivity dose in dpm), geometric mean ([7]; oral (Test, period 2), urine 0–96 h): 0.432
Fraction absorbed Fa: ratio (Test/Reference) of geometric means ([7]; six subjects with complete urine data for both treatments, fasted): 111% and 110.71%
Compound: CCOc1ccc(Cc2cc([C@]34OC[C@](CO)(O3)[C@@H](O)[C@H](O)[C@H]4O)ccc2Cl)cc1 [ertugliflozin]
Estimated Fa [1]: ~100%
Dose proportionality in exposure (AUC and Cmax) [2]: dose proportionality in exposure
Solubility classification [3]: highly soluble
Solubility of 15 mg in 250 mL aqueous media [3]: completely soluble
Estimated Fa [5]: ~75%
Principal biotransformation pathway ([6]; humans): glucuronidation
Renal excretion of unchanged ertugliflozin ([6]; single 25-mg oral 14C dose, healthy male subjects): 1.5%
Human fraction of dose absorbed (Fa) from mean urinary 14C recovery ([6]; single 25-mg oral 14C dose): at least 50%
Oral absorption ([7]; fasted conditions): complete; also recorded: completely absorbed
Tolerability ([8]; following i.v. and oral administration, healthy men): well tolerated
Adverse events ([8]; period 1 (i.v. administration)): Three subjects experienced three AEs (back pain and two episodes of headache)
Adverse events ([8]; period 2 (oral administration)): one subject experienced one AE (nasal congestion)
BA/AB ratio ([9]; Caco-2): 2.1
Permeability coefficient ([9]; apical (A) to basolateral (B) direction): 4.1 ×10⁻⁶ cm/s

AUCinf(dn), adjusted least squares geometric mean ([4]; 100 μg i.v. 14C (Reference)): 88.96 ng·h/mL/mg
AUCinf ([4]; 100 μg i.v. 14C microdose, period 1, N = 8, geometric mean (geometric %CV)): 8.477 (15) ng·h/mL
Time quantifiable in plasma postdose ([4]; 100 μg i.v. 14C microdose, HPLC-AMS, LLOQ 20.4 pg/mL): ~24 h
Tmax ([4]; 100 μg i.v. 14C, 5-min infusion, relative to infusion start, median (range)): 0.083 (0.083–0.100) h
t1/2 ([4]; 100 μg i.v. 14C): 8.098 ± 2.248 h
Cmax(dn) ([4]; 100 μg i.v. 14C, dose-normalized to 1 mg, geometric mean (geometric %CV)): 89.34 ^b (32) ng/mL/mg
AUClast [4, 11]: 7.859 (14) ng·h/mL
CL [4, 11]: 187.2 (15) mL/min
Cmax [4, 11]: 8.514 (32) ng/mL
Vss [4, 11]: 85.53 (15) L
14C_Total(dn) (14C_Total in dpm/radioactivity dose in dpm), geometric mean ([7]; i.v. 100 μg 14C (Reference, period 1), urine): 0.390
14C-Total urinary excretion ([7]; i.v. 100 μg 14C, period 1, N = 6): 319,000 (19) dpm and 319,000 dpm
Total 14C in urine as percent of administered dose (% 14C_Total) ([7]; i.v. administration): 39%
14C-Total urinary excretion ([7]; oral 100 μg 14C, period 2, N = 8): 320,400 (10) dpm and 320,400 dpm
Total 14C in urine as percent of administered dose (% 14C_Total) ([7]; oral administration): 44%
Compound: ^14C‐ertugliflozin

Reference: article PMC6039199 (Clinical and Translational Science, 2018)
